One block for each compound: values may come before it. Active and inactive are the calls of the source. The calls are words filed in the database; no cut-off is given here.
Tests used:
[1] = tested on: M21; assay: Antiproliferative activity against human M21 cells assessed as cell growth inhibition after 48 hrs by sulforhodamine B assay; assay type: functional, cell-based; settings: M21, 48 h
Method in brief: (§1)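 NCI-style SRB screen with minor changes. Cells seeded per well in DMEM with 5% FBS: HT-29 4.0 x 10^3, M21 3.0 x 10^3, MCF-7 2.5 x 10^3, HT-1080 2.5 x 10^3. After 24 h, serially diluted drug was added at 50 µM to 1 nM final, DMSO <0.5%, for 48 h. Fixed with cold TCA, stained with SRB, read at 530–568 nm against plates fixed on treatment day. At least two experiments in triplicate, CV <10%.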

[2] = molecular target: T1, Tubulin beta (Homo sapiens) (UniProt P68371+Q9H4B7+Q13509+P04350+Q3ZCM7+P07437+Q13885+Q9BVA1+Q9BUF5+A6NNZ2); assay: Inhibition of N,N-ethylene-bis(iodoacetamide) binding to Tubulin beta colchicines-binding site in human M21 cells assessed as adduct formation at 910 nM by Western blot analysis; assay type: cell-based
[3] = Antiproliferative activity against human HT1080 cells assessed as cell growth inhibition after 48 hrs by sulforhodamine B assay; assay type: functional, cell-based; settings: HT-1080, 48 h
[4] = molecular target: T1, Tubulin beta (Homo sapiens); assay: Inhibition of N,N-ethylene-bis(iodoacetamide) binding to Tubulin beta colchicines-binding site in human M21 cells assessed as adduct formation at 2500 nM by Western blot analysis; assay type: cell-based
[5] = molecular target: T1, Tubulin beta (Homo sapiens); assay: Inhibition of N,N-ethylene-bis(iodoacetamide) binding to Tubulin beta colchicines-binding site in human M21 cells assessed as adduct formation at 410 nM by Western blot analysis; assay type: cell-based
[6] = tested on: M21; assay: Induction of cell cycle arrest in human M21 cells assessed as cells accumulation at subG1 phase at 63 nM after 24 hrs by flow cytometry (reference value: 1.2%); assay type: functional
[7] = tested on: M21; assay: Induction of microtubule depolymerization and cytoskeleton disruption in human M21 cells at 63 nM after 16 hrs by immunofluorescence assay
[8] = tested on: HT-29; assay: Antiproliferative activity against human HT-29 cells assessed as cell growth inhibition after 48 hrs by sulforhodamine B assay; assay type: functional, cell-based; settings: HT-29, 48 h; method in brief: as §1
[9] = tested on: M21; assay: Induction of cell cycle arrest in human M21 cells assessed as cells accumulation at G2/M phase at 63 nM after 24 hrs by flow cytometry (reference value: 22.1%); assay type: functional
[10] = tested on: M21; assay: Induction of cell cycle arrest in human M21 cells assessed as cells accumulation at G0/G1 phase at 63 nM after 24 hrs by flow cytometry (reference value: 54.5%); assay type: functional
[11] = tested on: M21; assay: Induction of cell cycle arrest in human M21 cells assessed as cells accumulation at S phase at 63 nM after 24 hrs by flow cytometry (reference value: 22.2%); assay type: functional
[12] = tested on: MCF7; assay: Antiproliferative activity against human MCF7 cells assessed as cell growth inhibition after 48 hrs by sulforhodamine B assay; assay type: functional, cell-based; settings: MCF7, 48 h; method in brief: as §1
[13] = tested on: M21; assay: Induction of cell cycle arrest in human M21 cells assessed as cells accumulation at G0/G1 phase at 4100 nM after 24 hrs by flow cytometry (reference value: 54.5%); assay type: functional
[14] = molecular target: T1, Tubulin beta (Homo sapiens); assay: Binding affinity to Tubulin beta in human M21 cells assessed as tubulin acylation at 8200 nM after 24 hrs by electrophoretic mobility shift assay
[15] = tested on: M21; assay: Induction of cell cycle arrest in human M21 cells assessed as cells accumulation at subG1 phase at 4100 nM after 24 hrs by flow cytometry (reference value: 1.2%); assay type: functional
[16] = tested on: M21; assay: Induction of microtubule depolymerization and cytoskeleton disruption in human M21 cells at 4100 nM after 16 hrs by immunofluorescence assay
[17] = tested on: M21; assay: Induction of cell cycle arrest in human M21 cells assessed as cells accumulation at G2/M phase at 4100 nM after 24 hrs by flow cytometry (reference value: 22.1%); assay type: functional
[18] = tested on: M21; assay: Induction of cell cycle arrest in human M21 cells assessed as cells accumulation at S phase at 4100 nM after 24 hrs by flow cytometry (reference value: 22.2%); assay type: functional
[19] = tested on: M21; assay: Induction of cell cycle arrest in human M21 cells assessed as cells accumulation at G0/G1 phase at 3100 nM after 24 hrs by flow cytometry (reference value: 54.5%); assay type: functional
[20] = tested on: M21; assay: Induction of cell cycle arrest in human M21 cells assessed as cells accumulation at G2/M phase at 3100 nM after 24 hrs by flow cytometry (reference value: 22.1%); assay type: functional
[21] = tested on: M21; assay: Induction of cell cycle arrest in human M21 cells assessed as cells accumulation at S phase at 3100 nM after 24 hrs by flow cytometry (reference value: 22.2%); assay type: functional
[22] = molecular target: T1, Tubulin beta (Homo sapiens); assay: Binding affinity to Tubulin beta in human M21 cells assessed as tubulin acylation at 3100 nM after 24 hrs by electrophoretic mobility shift assay; assay type: cell-based
[23] = tested on: M21; assay: Induction of cell cycle arrest in human M21 cells assessed as cells accumulation at subG1 phase at 3100 nM after 24 hrs by flow cytometry (reference value: 1.2%); assay type: functional
[24] = molecular target: T1, Tubulin beta (Homo sapiens); assay: Binding affinity to Tubulin beta in human M21 cells assessed as tubulin acylation at 1500 nM after 24 hrs by electrophoretic mobility shift assay; assay type: cell-based
[25] = tested on: M21; assay: Induction of microtubule depolymerization and cytoskeleton disruption in human M21 cells at 3100 nM after 16 hrs by immunofluorescence assay
[26] = tested on: M21; assay: Induction of cell cycle arrest in human M21 cells assessed as cells accumulation at S phase at 10 nM after 24 hrs by flow cytometry (reference value: 22.2%); assay type: functional
[27] = tested on: M21; assay: Induction of cell cycle arrest in human M21 cells assessed as cells accumulation at G2/M phase at 10 nM after 24 hrs by flow cytometry (reference value: 22.1%); assay type: functional
[28] = tested on: M21; assay: Induction of cell cycle arrest in human M21 cells assessed as cells accumulation at G0/G1 phase at 10 nM after 24 hrs by flow cytometry (reference value: 54.5%); assay type: functional
[29] = tested on: M21; assay: Induction of microtubule depolymerization and cytoskeleton disruption in human M21 cells at 10 nM after 16 hrs by immunofluorescence assay
[30] = tested on: M21; assay: Induction of cell cycle arrest in human M21 cells assessed as cells accumulation at subG1 phase at 10 nM after 24 hrs by flow cytometry (reference value: 1.2%); assay type: functional

Compound: Cc1cc(C)cc(/C=C/c2ccc(NC(=O)NCCCl)cc2)c1
IC50 [1]: > 20 µM
IC50 [3]: > 20 µM
IC50 [8]: 11 µM
IC50 [12]: 19 µM

Compound: CCNC(=O)Nc1ccc(/C=C\c2cccc(Cl)c2)cc1
IC50 [1]: 35 µM
IC50 [3]: 31 µM
IC50 [8]: 26 µM
IC50 [12]: 32 µM

Compound: O=C1NCCN1c1ccc(/C=C/c2cccc(Cl)c2)cc1
IC50 [1]: 19 µM
IC50 [3]: > 20 µM
IC50 [8]: 17 µM
IC50 [12]: 20 µM

Compound: COc1ccc(/C=C\c2cc(OC)c(OC)c(OC)c2)cc1O [COMBRETASTATIN A4]
Activity [26]: 6.6%
IC50 [1]: 0.0016 µM
Activity [27]: 91.4%
Activity [28]: 4.5%
IC50 [8]: 0.56 µM
Activity [29]: Active
Activity [30]: 7.5%
IC50 [12]: 0.0021 µM

Compound: Cc1cc(C)cc(/C=C/c2ccc(N3CCNC3=O)cc2)c1
IC50 [1]: 17 µM
IC50 [3]: > 20 µM
IC50 [8]: 14 µM
IC50 [12]: 16 µM

Compound: CCNC(=O)Nc1ccc(/C=C/c2cccc(Cl)c2)cc1
IC50 [1]: > 20 µM
IC50 [3]: > 20 µM
IC50 [8]: > 20 µM
IC50 [12]: 20 µM

Now from value to compound, other results behind:

inhibition [2]: Active
inhibition [4]: Active
inhibition [5]: Active
IC50 [8]: 0.025 µM
IC50 [12]: 0.038 µM
Compound: O=C1NCCN1c1ccc(/C=C\c2cccc(Cl)c2)cc1
IC50 [1]: 0.027 µM
IC50 [3]: 0.035 µM
Activity [6]: 13.6%
Activity [7]: Active
Activity [9]: 55.1%
Activity [10]: 17.4%
Activity [11]: 13.9%

Activity [14]: Active
IC50 [8]: 0.68 µM
IC50 [12]: 1.4 µM
Compound: COc1cc(/C=C\c2ccc(NC(=O)NCCCl)cc2)cc(OC)c1OC
Activity [13]: 3.9%
IC50 [1]: 0.95 µM
IC50 [3]: 1.4 µM
Activity [15]: 4.8%
Activity [16]: Active
Activity [17]: 85.5%
Activity [18]: 5.8%

IC50 [8]: 9.5 µM
IC50 [12]: 20 µM
Compound: COc1cc(/C=C/c2ccc(NC(=O)NCCCl)cc2)cc(OC)c1OC
IC50 [1]: > 20 µM
IC50 [3]: > 20 µM

Activity [22]: Active
Activity [24]: Active
IC50 [8]: 0.51 µM
IC50 [12]: 0.86 µM
Compound: Cc1cc(C)cc(/C=C\c2ccc(NC(=O)NCCCl)cc2)c1
Activity [19]: 5.7%
Activity [20]: 68.6%
IC50 [1]: 0.71 µM
Activity [21]: 13.2%
IC50 [3]: 0.7 µM
Activity [23]: 12.5%
Activity [25]: Active

Reference: ChEMBL document CHEMBL3588763, “Styryl-N-phenyl-N'-(2-chloroethyl)ureas and styrylphenylimidazolidin-2-ones as new potent microtubule-disrupting agents using combretastatin A-4 as model” (Eur J Med Chem, 2015)
